Results taken from ChEMBL document CHEMBL4229344 (Eur J Med Chem, 2018).
Active and inactive are the calls of the source. The rule behind the calls is not given here.

Columns and labels:
[1] = test system: Tyrosine-protein kinase ABL1 (Homo sapiens), P00519 [M351T]; test: Binding affinity to human phosphorylated ABL1 M351T mutant (S229 to K512 residues) expressed in mammalian expression system assessed as residual binding level at 1 uM by Kinomescan method relative to control
Procedure, shortened: (§1)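 Single-concentration (1 μM) competition-binding screen run by KINOMEscan against a panel of 468 purified kinases and mutants. The read-out is the relative binding activity of the test compound to each kinase.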

[2] = test system: ALK tyrosine kinase receptor (Homo sapiens), Q9UM73 [C1156Y]; test: Binding affinity to wild-type human partial length ALK C1156Y mutant (I1088 to E1409 residues) expressed in mammalian expression system assessed as residual binding level at 1 uM by Kinomescan method relative to control
Procedure, shortened: (§2)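 Single-concentration KINOMEscan (DiscoverX) binding screen at 1 μM against a panel of 468 purified kinases and mutants. The read-out is binding relative to control.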

[3] = biological target: 5'-AMP-activated protein kinase catalytic subunit alpha-2 (Homo sapiens) (UniProt P54646); test: Binding affinity to wild-type human partial length AMPK alpha2 (M1 to E306 residues) expressed in bacterial expression system assessed as residual binding level at 1 uM by Kinomescan method relative to control; procedure, shortened: as §2
Chain of 5'-AMP-activated protein kinase catalytic subunit alpha-2 (Homo sapiens) (P54646 whole entry, looked up, the tested form may be a part): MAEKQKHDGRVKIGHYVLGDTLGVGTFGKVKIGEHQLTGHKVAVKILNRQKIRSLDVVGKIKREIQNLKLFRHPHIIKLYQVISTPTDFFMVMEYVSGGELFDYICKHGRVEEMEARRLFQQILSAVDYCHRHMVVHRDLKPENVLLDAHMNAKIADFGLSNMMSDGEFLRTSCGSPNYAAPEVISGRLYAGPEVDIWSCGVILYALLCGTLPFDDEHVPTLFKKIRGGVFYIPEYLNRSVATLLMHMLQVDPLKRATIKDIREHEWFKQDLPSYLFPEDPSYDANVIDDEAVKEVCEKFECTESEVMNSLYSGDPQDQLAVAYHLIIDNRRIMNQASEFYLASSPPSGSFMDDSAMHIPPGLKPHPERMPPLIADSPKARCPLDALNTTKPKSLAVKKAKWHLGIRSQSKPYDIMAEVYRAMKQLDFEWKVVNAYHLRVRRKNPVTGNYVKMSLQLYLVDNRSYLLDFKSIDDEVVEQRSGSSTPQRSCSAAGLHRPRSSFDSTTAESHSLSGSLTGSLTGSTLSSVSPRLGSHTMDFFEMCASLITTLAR

[4] = biological target: Calcium/calmodulin-dependent protein kinase type II subunit beta (Homo sapiens) (UniProt Q13554); test: Binding affinity to wild-type human partial length CAMK2B (M1 to Q380 residues) expressed in bacterial expression system assessed as residual binding level at 1 uM by Kinomescan method relative to control
[5] = biological target: Dual specificity protein kinase CLK3 (Homo sapiens) (UniProt P49761); test: Binding affinity to wild-type human full length CLK3 (M1 to R490 residues) expressed in bacterial expression system assessed as residual binding level at 1 uM by Kinomescan method relative to control
Chain of Dual specificity protein kinase CLK3 (Homo sapiens) (P49761 whole entry, looked up, the tested form may be a part): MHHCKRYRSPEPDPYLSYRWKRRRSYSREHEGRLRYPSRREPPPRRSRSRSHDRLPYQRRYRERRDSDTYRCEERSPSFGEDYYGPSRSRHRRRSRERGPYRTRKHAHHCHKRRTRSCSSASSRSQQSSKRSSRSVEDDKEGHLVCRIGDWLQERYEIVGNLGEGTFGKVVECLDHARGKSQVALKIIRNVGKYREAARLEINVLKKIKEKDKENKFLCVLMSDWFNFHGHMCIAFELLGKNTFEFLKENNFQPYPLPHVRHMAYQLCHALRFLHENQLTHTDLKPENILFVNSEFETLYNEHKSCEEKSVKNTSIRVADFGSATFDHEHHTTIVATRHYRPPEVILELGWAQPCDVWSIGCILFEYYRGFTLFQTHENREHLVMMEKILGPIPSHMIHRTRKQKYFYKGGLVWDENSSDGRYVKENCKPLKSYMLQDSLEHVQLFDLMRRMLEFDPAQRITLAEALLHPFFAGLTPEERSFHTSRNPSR
Procedure, shortened: (§3)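 KINOMEscan competition binding against 468 purified kinases/mutants, test compound at 1 µM; residual binding relative to control.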

[6] = biological target: Casein kinase I isoform gamma-3 (Homo sapiens) (UniProt Q9Y6M4); test: Binding affinity to wild-type human full length CSNK1G3 (M1 to K447 residues) expressed in bacterial expression system assessed as residual binding level at 1 uM by Kinomescan method relative to control; procedure, shortened: as §3
[7] = biological target: Rhodopsin kinase GRK1 (Homo sapiens) (UniProt Q15835); test: Binding affinity to wild-type human full length GRK1 (M1 to S563 residues) expressed in mammalian expression system assessed as residual binding level at 1 uM by Kinomescan method relative to control; procedure, shortened: as §1
[8] = biological target: Serine/threonine-protein kinase Nek1 (Homo sapiens) (UniProt Q96PY6); test: Binding affinity to wild-type human partial length NEK1 (M1 to K278 residues) expressed in bacterial expression system assessed as residual binding level at 1 uM by Kinomescan method relative to control
[9] = biological target: Phosphatidylinositol 3-kinase C2 domain-containing subunit gamma (Homo sapiens) (UniProt O75747); test: Binding affinity to wild-type human partial length PIK3C2G (M1 to I1446 residues) expressed in mammalian expression system assessed as residual binding level at 1 uM by Kinomescan method relative to control
[10] = biological target: Serine/threonine-protein kinase D2 (Homo sapiens) (UniProt Q9BZL6); test: Binding affinity to wild-type human partial length PRKD2 (A519 to E838 residues) expressed in bacterial expression system assessed as residual binding level at 1 uM by Kinomescan method relative to control
[11] = biological target: Serine/threonine-protein kinase D3 (Homo sapiens) (UniProt O94806); test: Binding affinity to wild-type human partial length PRKD3 (S543 to E863 residues) expressed in bacterial expression system assessed as residual binding level at 1 uM by Kinomescan method relative to control
[12] = biological target: Serine/threonine-protein kinase SIK3 (Homo sapiens) (UniProt Q9Y2K2); test: Binding affinity to wild-type human partial length QSK (A90 to L395 residues) expressed in mammalian expression system assessed as residual binding level at 1 uM by Kinomescan method relative to control
Chain of Serine/threonine-protein kinase SIK3 (Homo sapiens) (Q9Y2K2 whole entry, looked up, the tested form may be a part): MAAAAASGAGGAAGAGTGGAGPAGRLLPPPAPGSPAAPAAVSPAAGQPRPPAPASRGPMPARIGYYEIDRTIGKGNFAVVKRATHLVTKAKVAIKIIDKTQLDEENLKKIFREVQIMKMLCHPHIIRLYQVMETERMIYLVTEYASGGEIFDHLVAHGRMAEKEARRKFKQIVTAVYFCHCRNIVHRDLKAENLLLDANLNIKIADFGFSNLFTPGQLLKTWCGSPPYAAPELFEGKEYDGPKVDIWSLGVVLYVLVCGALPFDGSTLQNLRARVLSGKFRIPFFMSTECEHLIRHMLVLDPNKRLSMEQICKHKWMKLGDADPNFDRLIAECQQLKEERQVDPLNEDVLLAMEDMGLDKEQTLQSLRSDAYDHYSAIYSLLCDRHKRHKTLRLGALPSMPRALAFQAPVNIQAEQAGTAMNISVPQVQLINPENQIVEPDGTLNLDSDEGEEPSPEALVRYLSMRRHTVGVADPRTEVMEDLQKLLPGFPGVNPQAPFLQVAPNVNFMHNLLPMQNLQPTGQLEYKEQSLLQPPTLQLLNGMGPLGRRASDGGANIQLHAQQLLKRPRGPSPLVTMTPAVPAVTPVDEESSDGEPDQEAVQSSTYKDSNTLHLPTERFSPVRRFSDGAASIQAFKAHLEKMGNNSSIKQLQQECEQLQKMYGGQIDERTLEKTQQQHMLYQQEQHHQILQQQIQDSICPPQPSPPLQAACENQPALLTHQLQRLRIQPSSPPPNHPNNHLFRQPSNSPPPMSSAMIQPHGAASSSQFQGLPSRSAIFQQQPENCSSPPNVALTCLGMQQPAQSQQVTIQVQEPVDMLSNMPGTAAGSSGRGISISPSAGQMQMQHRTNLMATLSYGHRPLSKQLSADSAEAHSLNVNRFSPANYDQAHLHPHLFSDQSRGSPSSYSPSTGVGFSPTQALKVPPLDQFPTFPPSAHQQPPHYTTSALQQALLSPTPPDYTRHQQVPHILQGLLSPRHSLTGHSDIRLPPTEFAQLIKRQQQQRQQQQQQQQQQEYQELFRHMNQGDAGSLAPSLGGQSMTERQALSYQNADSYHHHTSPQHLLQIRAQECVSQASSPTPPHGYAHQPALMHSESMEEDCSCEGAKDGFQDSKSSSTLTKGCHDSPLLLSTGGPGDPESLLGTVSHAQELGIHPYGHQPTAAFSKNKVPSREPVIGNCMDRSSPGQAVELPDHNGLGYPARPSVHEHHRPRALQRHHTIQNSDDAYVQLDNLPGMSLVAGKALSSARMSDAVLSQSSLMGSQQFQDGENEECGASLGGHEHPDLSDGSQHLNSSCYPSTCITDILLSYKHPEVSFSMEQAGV

[13] = biological target: RAF proto-oncogene serine/threonine-protein kinase (Homo sapiens) (UniProt P04049); test: Binding affinity to wild-type human partial length RAF1 (I330 to T640 residues) expressed in bacterial expression system assessed as residual binding level at 1 uM by Kinomescan method relative to control
[14] = biological target: Ribosomal protein S6 kinase alpha-4 (Homo sapiens) (UniProt O75676); test: Binding affinity to wild-type human partial length C-terminal RPS6KA4 kinase domain 2 (M375 to T705 residues) expressed in mammalian expression system assessed as residual binding level at 1 uM by Kinomescan method relative to control
[15] = biological target: Uncharacterized serine/threonine-protein kinase SBK3 (Homo sapiens) (UniProt P0C264); test: Binding affinity to wild-type human partial length SgK110 (L22 to R329 residues) expressed in bacterial expression system assessed as residual binding level at 1 uM by Kinomescan method relative to control
Chain of Uncharacterized serine/threonine-protein kinase SBK3 (Homo sapiens) (P0C264 whole entry, the tested form may be a part): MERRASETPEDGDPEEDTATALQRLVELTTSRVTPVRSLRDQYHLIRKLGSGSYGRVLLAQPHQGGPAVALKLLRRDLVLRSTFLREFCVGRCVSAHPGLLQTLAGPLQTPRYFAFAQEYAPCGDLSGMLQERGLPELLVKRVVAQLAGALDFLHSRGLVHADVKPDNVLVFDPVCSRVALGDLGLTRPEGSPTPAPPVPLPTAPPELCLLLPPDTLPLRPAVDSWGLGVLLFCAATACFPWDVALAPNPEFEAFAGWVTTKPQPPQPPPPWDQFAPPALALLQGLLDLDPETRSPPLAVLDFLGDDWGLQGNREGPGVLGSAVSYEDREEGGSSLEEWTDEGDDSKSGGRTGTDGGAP
Procedure, shortened: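 KINOMEscan competition binding against a panel of 468 purified kinases/mutants, compound tested at 1 μM; readout is relative binding activity versus control.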

[16] = biological target: Serine/threonine-protein kinase tousled-like 2 (Homo sapiens) (UniProt Q86UE8); test: Binding affinity to wild-type human partial length TLK2 (E424 to N749 residues) expressed in bacterial expression system assessed as residual binding level at 1 uM by Kinomescan method relative to control
[17] = biological target: BDNF/NT-3 growth factors receptor (Homo sapiens) (UniProt Q16620); test: Binding affinity to wild-type human partial length TRKB (Q547 to G838 residues) expressed in mammalian expression system assessed as residual binding level at 1 uM by Kinomescan method relative to control
[18] = biological target: Serine/threonine-protein kinase ULK1 (Homo sapiens) (UniProt O75385); test: Binding affinity to wild-type human partial length ULK1 (M1 to T309 residues) expressed in mammalian expression system assessed as residual binding level at 1 uM by Kinomescan method relative to control
Chain of Serine/threonine-protein kinase ULK1 (Homo sapiens) (O75385 whole entry, the tested form may be a part): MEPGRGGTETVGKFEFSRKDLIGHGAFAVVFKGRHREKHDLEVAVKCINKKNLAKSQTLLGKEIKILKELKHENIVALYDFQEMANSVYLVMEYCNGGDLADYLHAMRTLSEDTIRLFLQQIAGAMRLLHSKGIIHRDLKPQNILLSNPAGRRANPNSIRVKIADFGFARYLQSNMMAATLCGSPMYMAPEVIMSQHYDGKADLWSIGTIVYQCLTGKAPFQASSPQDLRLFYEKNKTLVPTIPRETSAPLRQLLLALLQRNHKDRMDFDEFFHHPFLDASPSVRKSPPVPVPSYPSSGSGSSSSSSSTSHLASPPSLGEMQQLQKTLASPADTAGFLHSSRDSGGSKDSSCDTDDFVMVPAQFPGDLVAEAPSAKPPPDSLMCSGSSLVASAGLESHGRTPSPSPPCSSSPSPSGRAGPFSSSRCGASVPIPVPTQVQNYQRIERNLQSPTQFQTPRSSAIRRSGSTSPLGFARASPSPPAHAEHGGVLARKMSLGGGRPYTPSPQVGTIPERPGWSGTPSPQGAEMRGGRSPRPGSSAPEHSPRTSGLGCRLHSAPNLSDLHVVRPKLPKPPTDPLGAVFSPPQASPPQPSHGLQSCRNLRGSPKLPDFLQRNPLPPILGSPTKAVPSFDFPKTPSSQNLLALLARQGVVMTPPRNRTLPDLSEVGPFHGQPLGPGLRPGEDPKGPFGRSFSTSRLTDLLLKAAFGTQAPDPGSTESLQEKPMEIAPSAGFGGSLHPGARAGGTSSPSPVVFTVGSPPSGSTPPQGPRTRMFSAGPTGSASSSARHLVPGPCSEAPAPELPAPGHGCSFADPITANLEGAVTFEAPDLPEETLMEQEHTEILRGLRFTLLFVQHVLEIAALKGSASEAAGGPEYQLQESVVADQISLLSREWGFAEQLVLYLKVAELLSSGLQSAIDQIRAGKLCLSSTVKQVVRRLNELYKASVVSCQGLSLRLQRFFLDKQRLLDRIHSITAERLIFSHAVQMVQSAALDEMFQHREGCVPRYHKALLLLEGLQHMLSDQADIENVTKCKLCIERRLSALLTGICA

[19] = biological target: Phosphatidylinositol 3-kinase catalytic subunit type 3 (Homo sapiens) (UniProt Q8NEB9); test: Binding affinity to wild-type human partial length VPS34 (S282 to H879 residues) expressed in mammalian expression system assessed as residual binding level at 1 uM by Kinomescan method relative to control
Chain of Phosphatidylinositol 3-kinase catalytic subunit type 3 (Homo sapiens) (Q8NEB9 whole entry, the tested form may be a part): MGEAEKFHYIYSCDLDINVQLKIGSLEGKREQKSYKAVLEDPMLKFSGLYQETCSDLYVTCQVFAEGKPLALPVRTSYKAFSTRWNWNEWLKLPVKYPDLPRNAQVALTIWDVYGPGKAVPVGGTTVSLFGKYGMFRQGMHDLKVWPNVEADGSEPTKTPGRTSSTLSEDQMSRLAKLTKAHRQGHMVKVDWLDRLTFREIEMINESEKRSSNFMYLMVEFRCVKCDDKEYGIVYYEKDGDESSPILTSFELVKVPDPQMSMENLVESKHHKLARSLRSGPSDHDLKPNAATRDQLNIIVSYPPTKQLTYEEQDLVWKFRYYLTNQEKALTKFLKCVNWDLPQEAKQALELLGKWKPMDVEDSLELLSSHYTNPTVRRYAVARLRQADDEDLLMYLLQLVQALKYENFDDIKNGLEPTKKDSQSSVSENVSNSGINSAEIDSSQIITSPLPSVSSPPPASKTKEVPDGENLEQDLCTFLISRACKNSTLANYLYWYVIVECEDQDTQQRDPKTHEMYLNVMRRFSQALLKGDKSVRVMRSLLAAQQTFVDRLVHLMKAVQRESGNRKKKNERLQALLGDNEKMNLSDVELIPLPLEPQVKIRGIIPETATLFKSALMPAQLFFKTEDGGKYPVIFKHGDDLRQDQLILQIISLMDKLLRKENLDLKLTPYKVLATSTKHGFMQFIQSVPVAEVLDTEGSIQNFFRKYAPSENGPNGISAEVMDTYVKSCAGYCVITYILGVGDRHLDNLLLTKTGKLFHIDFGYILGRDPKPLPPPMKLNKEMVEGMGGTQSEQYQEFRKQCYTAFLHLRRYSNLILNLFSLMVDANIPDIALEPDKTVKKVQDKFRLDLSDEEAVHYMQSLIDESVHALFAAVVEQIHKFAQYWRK

[20] = biological target: Platelet-derived growth factor receptor alpha (Homo sapiens, UniProt P16234); test: Inhibition of PDGFRalpha in human EOL-1 cells assessed as decrease in STAT3 phosphorylation at Y705 residue up to 300 nM after 2 hrs by Western blot analysis; assay type: cell-based
NCI-H1703 [21] = test: Induction of apoptosis in human NCI-H1703 cells assessed as cleaved caspase3 expression level at 0.3 to 10 uM after 72 hrs by Western blot analysis; assay type: functional, cell-based
Procedure, shortened: (§4)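 Cells exposed to compound or DMSO for the stated periods, then lysed and immunoblotted for PARP and caspase-3 cleavage, with β-actin as loading control. NCI-H1703 stimulation used PDGF AA at 100 ng/mL.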

NCI-H1703 [22] = test: Induction of apoptosis in human NCI-H1703 cells assessed as cleaved caspase3 expression level after 72 hrs in presence of PDGF-AA by Western blot analysis; assay type: functional, cell-based; procedure, shortened: as §4

Cc1ccc(NC(=O)c2ccc(CN(CCN(C)C)C(=O)c3cccnc3)cc2)cc1Nc1nccc(-c2cccnc2)n1
Activity [1]: 77%
Activity [2]: 100%
Activity [3]: 100%
Activity [4]: 99%
Activity [5]: 94%
Activity [6]: 92%
Activity [7]: 96%
Activity [8]: 100%
Activity [9]: 100%
Activity [10]: 93%
Activity [11]: 100%
Activity [12]: 96%
Activity [13]: 100%
Activity [14]: 100%
Activity [15]: 72%
Activity [16]: 95%
Activity [17]: 100%
Activity [18]: 100%
Activity [19]: 100%
inhibition [20]: Active
Activity (NCI-H1703 [21]): inactive
Activity (NCI-H1703 [22]): Active
